Measured values as given in paper PMC7104935 (Asian Pacific Journal of Tropical Medicine, 2015).
Values after ≈ are worked out from the molar mass of the structure shown. Values joined by “and” are separate entries in the source; they are usually repeats but may differ in a detail not shown here. Equal values may be shown once. “Also recorded” adds a separate entry of the source. Where a name gives a salt, the structure may show the parent alone. Read-outs that look alike come from different tables or passages of the source. Marks after values point to notes of the source that are not given here.

Experiments:
[1] = tested on: mouse hepatitis virus (MHV); experiment: microbe, parasite or virus in culture; assay type: cell-based, murine coronavirus; conditions: for IC50: read-out: IC50 against MHV
[2] = tested on: DENV-2 New Guinea C strain; experiment: DENV-2 plaque reduction neutralization test; assay type: cell-based, dengue virus type 2; conditions: for Selectivity index (DENV-2): CC50/IC50, '>' values with absence of cytotoxicity; for IC50: Dengue virus, DENV2, BHK-21, read-out: IC50 against DENV-2
Summary of the method: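 DENV-2 New Guinea C was propagated in C6/36 cells (L15, 3% FBS, 28 °C). 2-fold dilutions were made: extract fraction 166.67 to 0.08 μg/mL, flavonoids 500.00 to 15.63 μg/mL. Each was preincubated 1 h with 90 PFU, then adsorbed 1 h at 37 °C on BHK-21 monolayers (RPMI-1640, 10% FBS). Plates had 1% carboxymethylcellulose overlay for 6 d, then crystal violet plaque count. Run in duplicate, with mAb 3H5 as positive control. IC50 came from % plaque reduction curves.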

[3] = MTT cell viability and proliferation assay, BHK-21 cells; assay type: cell-based, baby hamster; conditions: hamster, BHK-21 cells (monolayers)
Summary of the method: (§1)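 BHK-21 monolayers were exposed to test compound for 48 h at 37 °C, 5% CO2, at the concentrations used in neutralization tests. MTT was added for 4 h, then 100 g/L SDS in 0.01 mol/L HCl overnight in the dark at room temperature. OD was read at 570 nm. Inhibition rate was taken relative to solvent-treated cells, and CC50 came from the concentration plot. Experiments were repeated; mean and standard deviation reported.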

HSV-1 = conditions: cited from earlier work
in vitro = conditions: mouse
BHK-21 cells = experiment: MTT cell viability and proliferation assay, BHK-21 cells; assay type: cell-based, baby hamster; conditions: at concentrations tested in PRNT
Summary of the method: as §1

Structure (SMILES) | Duration of inhibition of viral infectivity [1] | Selectivity index (MHV) [1] | IC50 ([1]; Murine coronavirus, 1 h) [µg/mL] | Selectivity index (DENV-2) [2] | IC50 [2] [µg/mL] | CC50 at 48 h [3] [µg/mL] | CC50 (CCL9.1 cells; mouse) [µg/mL] | Activity on HSV-1 among flavonoids (HSV-1) | CC50 (in vitro) [µg/mL] | Antiviral activity against MHV [1] | IC50 against MHV [1] | Anti-DENV-2 activity ([2]; PRNT, 500.00 down to 15.63 μg/mL) | Cytotoxicity to BHK cells (BHK-21 cells) | MHV inhibition [1] | MIC, anti-MHV activity [1] | IC50 ([1]; Murine coronavirus) [µg/mL] | MIC ([1]; Murine coronavirus, read-out: MIC, anti-MHV activity) [µg/mL] | Cytotoxicity on CCL9.1 cells (CCL9.1 cells)
O=c1c(O)c(-c2ccc(O)c(O)c2)oc2cc(O)cc(O)c12 [Quercetin, quercetin] | up to 6 d | 0.93 | 125 (≈ 414 µM) | 0.88 | 177 (≈ 585 µM) | 155 (≈ 514 µM) | 116.52 (≈ 386 µM) | highest activity | 116 (≈ 385 µM) | – | – | – | – | – | – | – | – | –
C[C@@H]1O[C@@H](OC[C@H]2O[C@@H](Oc3c(-c4ccc(O)c(O)c4)oc4cc(O)cc(O)c4c3=O)[C@H](O)[C@@H](O)[C@@H]2O)[C@H](O)[C@H](O)[C@H]1O [Rutin, quercetin-3-rutinoside] | – | – | – | – | – | – | – | no effect at all | – | did not exhibit antiviral activity | NIL | no anti-DENV-2 activity was detected | without cytotoxicity | – | – | – | – | –
C[C@@H]1O[C@@H](Oc2c(-c3ccc(O)c(O)c3)oc3cc(O)cc(O)c3c2=O)[C@H](O)[C@H](O)[C@H]1O [Quercitrin, quercetin-3-L-rhamnoside] | – | – | – | >1.07 ^c | 467 (≈ 1040 µM) | – | – | – | – | did not exhibit antiviral activity | NIL | – | did not cause cytotoxicity | – | – | – | – | –
CN(C)CCCSc1ccccc1NC(=O)/C=C/c1ccccc1 [Cinanserin, cinanserin hydrochloride] | 2 days | >4.00 ^c and >2.00 ^c | – | – | – | – | – | – | – | – | 62.50 µg/mL | – | – | no viral inhibition; also recorded: could not inhibit MHV | 62.50 µg/mL and 62.5 µg/mL | 31.2 | 31.2 | minimal or no cytotoxicity
